UBC13 polyUb: UBC13 polyubiquitin chain formation inhibitors, primary screen, biochemical, TR-FRET, uHTS. inhibition, % at 20 µM. actives 0.47% (n = 330,000); in the data active = inhibition above about 45%, passing the limit was not always enough
UPR CHOP act: activators of apoptotic CHOP UPR arm, primary screen, cell-based, CHO-CHOP luciferase reporter, luminescence, uHTS | UPR activation; percent of tunicamycin response over DMSO baseline | activation, % at 10 µM | actives 0.34% (n = 330,000) | AID 449763, 2010;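 active = at 10 µM dose, activation of 40% or more, normalized to positive control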;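 also: 100% = tunicamycin at 10 µg/mL and 0% = DMSO alone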
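measured by = luciferase luminescence | assay system = CHO-CHOP cells, stable luciferase reporter of PERK-eIF2a-CHOP signalling | amount = 500 reporter cells seeded per well | timing = 6 h compound exposure at 37 °C after overnight seeding | controls = positive tunicamycin 10 µg/mL, negative DMSO alone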
Apaf1 inhib: inhibitors of human Apaf-1 apoptosome, primary screen, biochemical, DEVD-Rh110 fluorescence, uHTS; Apoptotic protease-activating factor 1 (Homo sapiens), O14727; inhibition, % at 20 µM; AID 489030, 2010; actives 0.71% (n = 330,000); reconstituted apoptosome caspase-3 activity; active = inhibition of at least 40% at 20 µM;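 also: plate controls were DMSO wells for no effect and DEVD-CHO caspase inhibitor wells for full effect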
Target sequence (O14727 whole entry, looked up): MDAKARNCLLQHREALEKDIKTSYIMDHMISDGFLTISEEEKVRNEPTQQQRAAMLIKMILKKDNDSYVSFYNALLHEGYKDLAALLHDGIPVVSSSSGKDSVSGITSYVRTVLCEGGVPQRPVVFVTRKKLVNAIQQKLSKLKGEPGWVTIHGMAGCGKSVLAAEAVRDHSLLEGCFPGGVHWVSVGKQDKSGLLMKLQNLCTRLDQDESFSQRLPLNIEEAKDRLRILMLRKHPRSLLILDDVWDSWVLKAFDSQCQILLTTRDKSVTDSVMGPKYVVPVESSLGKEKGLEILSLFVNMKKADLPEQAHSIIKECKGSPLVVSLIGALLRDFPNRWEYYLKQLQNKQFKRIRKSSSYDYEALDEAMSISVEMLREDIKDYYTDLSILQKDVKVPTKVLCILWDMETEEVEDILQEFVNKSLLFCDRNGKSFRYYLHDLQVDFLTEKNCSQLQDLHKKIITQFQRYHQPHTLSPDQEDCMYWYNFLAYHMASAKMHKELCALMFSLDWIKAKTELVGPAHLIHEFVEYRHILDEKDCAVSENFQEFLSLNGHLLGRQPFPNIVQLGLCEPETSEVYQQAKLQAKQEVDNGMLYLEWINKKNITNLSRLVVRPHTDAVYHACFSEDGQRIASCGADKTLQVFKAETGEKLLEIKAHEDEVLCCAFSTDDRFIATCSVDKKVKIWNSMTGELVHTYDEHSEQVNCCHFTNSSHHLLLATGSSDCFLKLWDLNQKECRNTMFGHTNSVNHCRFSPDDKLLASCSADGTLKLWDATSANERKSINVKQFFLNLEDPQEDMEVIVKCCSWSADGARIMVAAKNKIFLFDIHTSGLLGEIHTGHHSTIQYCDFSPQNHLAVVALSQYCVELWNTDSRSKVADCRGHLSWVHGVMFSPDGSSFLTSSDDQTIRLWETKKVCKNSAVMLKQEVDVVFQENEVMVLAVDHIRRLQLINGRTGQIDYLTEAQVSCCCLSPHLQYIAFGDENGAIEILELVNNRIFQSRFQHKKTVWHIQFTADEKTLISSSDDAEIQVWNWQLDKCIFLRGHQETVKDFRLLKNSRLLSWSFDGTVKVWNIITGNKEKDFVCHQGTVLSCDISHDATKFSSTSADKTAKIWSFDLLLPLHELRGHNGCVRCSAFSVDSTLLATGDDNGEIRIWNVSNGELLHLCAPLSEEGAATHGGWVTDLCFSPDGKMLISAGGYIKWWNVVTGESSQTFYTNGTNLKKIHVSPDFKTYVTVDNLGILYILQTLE
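Material: cell-free apoptosome with Apaf-1, procaspase-3 and caspase-9; Buffer or medium: Hepes pH 7.5 with detergent and BSA; Reagent: cytochrome c trigger plus (Z-DEVD)2-Rh110 caspase-3 substrate; Times: compound with Apaf-1, dATP, procaspase-3 30 min, then 50 min reaction, room temperature; Technique: Rh110 fluorescence intensity.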
UPR XBP1 act: activators of adaptive XBP1 UPR arm, primary screen, cell-based, CHO-XBP1 luciferase reporter, luminescence, uHTS; IRE1-XBP1 UPR activation; percent of tunicamycin response, DMSO as zero; activation, % at 20 µM; actives 0.33% (n = 330,000); AID 463104, 2010;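 active = versus positive control, 20 µM dose yields 30% or more activation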;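 also: 100% = tunicamycin at 10 µg/mL and 0% = DMSO only wells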
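Signal: luciferase luminescence; Assay system: CHO-XBP1 luciferase reporter cells; Amount: one thousand reporter cells per well; Dosing: 20 µM single concentration, DMSO 1%; Benchmarks: high control tunicamycin 10 µg/mL final, low control DMSO vehicle only; Schedule: 6 h compound exposure at 37 °C, 5% CO2; Evaluation: percent activation relative to tunicamycin reference.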
Mdm2 MdmX PPI: inhibitors of human Mdm2-MdmX association, primary screen, cell-based, luminescence, split luciferase, SaOS-2, uHTS; SaOS-2 split-luciferase Mdm2/MdmX complementation; inhibition, % at 8 µM; actives 3% (n = 330,000);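 active = inhibition of at least 50% at 8 µM in the primary screen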
Mdm2-MdmX conf: Mdm2-MdmX complex disruptors, retested hits, confirmation, luminescence, single concentration. inhibition, % at 8 µM. Mdm2-MdmX binding, luminescent assay. actives 55% (n = 10,000). shares compounds with Mdm2 MdmX PPI; in the data active = inhibition above about 40%
FLuc counter: full-length luciferase signal inhibition, confirmation, counter-screen for Mdm2/MdmX interaction inhibitor project, cell-based, single concentration, SaOS-2 | shares compounds with Mdm2 MdmX PPI | SaOS-2 full-length luciferase counterscreen, luminescence | inhibition, % at 8 µM | actives 77% (n = 6,200);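 active = mean inhibition at 8 µM reaching about 37%, which flags the compound as non-specific, limit read from the data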;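 also: p53-null SaOS-2 cells with luciferase driven by a doxycycline-inducible promoter; compound on cells about two nights before reading with doxycycline added after day one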
An asterisk follows results filed as active; nt = not tested or not shown. Sampled rows, rich in hits. Any-hit rate of the full collection: about 4.1%.

SMILES	UBC13 polyUb	UPR CHOP act	Apaf1 inhib	UPR XBP1 act	Mdm2 MdmX PPI	Mdm2-MdmX conf	FLuc counter
O=c1c(-c2ccccc2)c1-c1ccccc1	-15.2	57.7*	6.1	-4.6	54.5*	11.8	nt
COc1ccc(-c2cc(C(=O)N(C)CC(=O)Nc3ccccc3Br)c3ccccc3n2)cc1OC	11.6	3.3	7.4	-1.3	55.8*	49.3*	80.2*
COc1ccccc1CC(=O)N1CCN(c2ccccc2F)CC1	7.3	-1.2	-1.1	-4.0	19.8	nt	nt
C=C1[C@@H](O)[C@@H]2O[C@]3(CC[C@H](/C=C/[C@@H](C)[C@@H]4CC(C)=CC5(O[C@H](C[C@@](C)(O)C(=O)OC)CC[C@H]5O)O4)O3)CC[C@H]2O[C@@H]1[C@@H](O)C[C@H](C)[C@H]1OC2(CCCCO2)CC[C@H]1C (some centres not stated)	11.6	2.1	2.6	7.4	99.5*	100.3*	1.0
Fc1ccc(/C=C2\CCCC3=C2Nc2ncnn2C3c2ccc(F)cc2)cc1 (configuration not stated)	11.8	14.9	28.3	-0.6	98.6*	47.4*	1.0
CCOc1ccccc1-c1nc(-c2ccc(NC(=O)c3ccc(Br)o3)cc2)no1	-8.7	4.4	8.3	0.3	21.2	nt	nt
CC1=Nn2c(nnc2-c2n[nH]c3c2CCC3)SC1	0.7	-2.4	-0.8	-0.6	16.2	nt	nt
O=C(/C=C/c1ccc2ccccc2n1)N1CCN(S(=O)(=O)c2ccccc2F)CC1	1.4	1.5	-9.4	-3.8	75.6*	79.8*	25.5
CCCn1nc([N+](=O)[O-])c(C(C#N)c2nc3ccccc3s2)c(Cl)c1=O (configuration not stated)	-118.3	-1.7	18.9	0.0	80.3*	73.8*	56.8*
CCOc1ccc(S(=O)(=O)NCCC(=O)N(C)CC(=O)Nc2ccc(N3CCOCC3)cc2)cc1	-4.0	0.4	6.8	-4.3	20.9	nt	nt
O=C(Oc1ccnc2cc(Cl)ccc12)N1CCCCCC1	5.5	-1.5	11.1	-1.4	67.1*	39.1	30.0
CCOC(=O)C1=Nc2ccccc2C1=[N+]=[N-]	-9.1	-0.5	13.9	-5.3	50.9*	9.3	nt
COc1ccc(-c2ccc(=O)n(CC(=O)Nc3cccc(O)c3)n2)cc1OC	-17.1	-0.2	17.3	1.2	54.7*	55.2*	108.1*
Cc1ccc(C(=O)N2C(CC(=O)Nc3ccc(Cl)cc3)C(=O)NC3CCCCC32)cc1 (configuration not stated)	-9.5	1.7	-3.7	0.1	53.8*	54.8*	24.8
O=C(O)c1ccccc1C(=O)Nc1ccccn1	10.7	-2.9	-7.2	-1.3	11.1	nt	nt
O=C(OCn1ncc(Cl)c(Cl)c1=O)c1ccc(C(F)(F)F)cc1	3.2	36.2	12.8	-5.8	71.9*	74.0*	53.0*
O=C(Nc1ccccc1)c1ccc[nH]1	-0.2	-1.1	2.4	1.1	15.2	nt	nt
CCN(CC)CCN(C(=O)c1ccc2c(c1)CCCC2)c1nc2ccc(F)cc2s1	2.7	1.3	-3.2	-3.0	1.2	nt	nt
Cc1ccc(S(=O)(=O)C(NC(=O)c2ccccc2)=C(Cl)Cl)cc1	1.8	-0.4	12.2	2.5	65.3*	23.4	nt
O=C(Nc1ccc2c(c1)CCCN2C(=O)c1cccs1)c1ccccc1	-1.9	2.4	14.3	-4.8	20.2	nt	nt
COC(=O)C1=C(C)NC(C)=C(C(=O)OC)C1C(=O)OC(C)C(=O)c1ccccc1 (configuration not stated)	4.3	0.3	-13.9	0.2	19.9	nt	nt
COc1ccc(C(=O)NCC(=O)Nc2ccc(-c3ccccc3)cc2)cc1	-6.7	0.3	-4.5	-0.2	51.3*	68.4*	61.6*
CCCCC(C(=O)NC(C)(C)C)N(Cc1ccccc1Cl)C(=O)c1snc(C(N)=O)c1N (configuration not stated)	33.5	-1.2	23.4	-6.0	18.1	nt	nt
Cc1noc(C)c1S(=O)(=O)N(C)C[C@H]1Oc2ccc(NC(=O)NC(C)C)cc2C(=O)N([C@H](C)CO)C[C@@H]1C	-9.9	1.8	5.6	-1.2	4.6	nt	nt
O=C(Nc1ccccc1Br)C1CC(=O)N(c2ccc3c4c(cccc24)CC3)C1 (configuration not stated)	4.9	-1.8	1.4	0.9	50.4*	57.1*	65.3*
SMILES	UBC13 polyUb	UPR CHOP act	Apaf1 inhib	UPR XBP1 act	Mdm2 MdmX PPI	Mdm2-MdmX conf	FLuc counter
Cc1ccc(S(=O)(=O)N2CCC(C(=O)NNC(=O)c3ccccc3O)CC2)cc1	9.5	1.8	-0.5	-2.3	11.4	nt	nt
Cc1ccc(-c2ccc(/C=C(\C#N)C(=O)Nc3cc(C)nn3-c3ccccc3)o2)cc1	-26.1	55.0*	-19.9	46.0*	54.1*	3.9	nt
COc1ccccc1N1CCN(CCN2C(=O)C3CCCCN3C2=O)CC1 (configuration not stated)	-6.2	3.5	1.3	0.2	-4.8	nt	nt
COc1cc(-c2nc(-c3ccc4c(c3)-c3ccccc3S4(=O)=O)c(-c3ccccc3)[nH]2)cc(OC)c1O	-10.9	20.6	19.4	12.6	76.6*	66.7*	78.8*
O=C1/C(=C/c2ccccc2)SC(=S)N1CCCC(=O)N1CCCCC1CCO (configuration not stated)	-10.7	0.7	17.6	0.0	85.1*	57.1*	36.7*
C[C@H](CO)N1C[C@H](C)[C@@H](CN(C)C(=O)Nc2ccc(C(F)(F)F)cc2)Oc2c(NC(=O)Nc3ccc4c(c3)OCO4)cccc2C1=O	1.7	2.0	12.6	-0.9	18.5	nt	nt
Cc1sc2ncnc(N3CCC(C(=O)Nc4ccc(OC(F)F)c(Cl)c4)CC3)c2c1C	5.2	0.9	14.8	1.2	27.0	nt	nt
CC1=C(C)C(=O)N(c2ccc(C(=O)O)cc2)C1=O	4.4	0.2	-5.4	-0.8	-16.5	nt	nt
COc1cccc(NC(=O)CN(C)C(=O)C2CCN(C(=O)c3ccccc3C)CC2)c1	-1.7	1.9	17.8	-4.2	22.0	nt	nt
N#C/C(=C\c1ccc(N2CCOCC2)c([N+](=O)[O-])c1)c1nc2ccccc2[nH]1	-61.7	2.4	2.3	5.6	-23.5	nt	nt
Cc1ccccc1N(CC(=O)NC1CCCC1)C(=O)c1csnn1	7.5	-2.9	-2.1	-3.6	-23.3	nt	nt
C[C@@H]1CN([C@H](C)CO)C(=O)c2cc(NC(=O)Nc3ccc(C(F)(F)F)cc3)ccc2O[C@H]1CN(C)S(=O)(=O)c1cccs1	-13.1	1.1	24.2	6.3	80.5*	51.0*	44.2*
C/C(=N/NC(=O)c1cccc(N2CCCC2=O)c1)c1ccncc1	9.3	2.6	-0.9	-1.0	-56.7	nt	nt
CN(C)C(=O)NC(Nc1ccc(Cl)cc1Cl)C(Cl)(Cl)Cl (configuration not stated)	4.5	-0.5	-11.1	-2.2	22.3	nt	nt
O=C(CN1CCC(C(O)(c2ccccc2)c2ccccc2)CC1)Nc1cc(Cl)ccc1Cl	-14.7	1.4	13.1	-2.8	53.8*	45.5*	86.3*
